Only some compounds are listed: those with a hit (about 1.9% of all), similar ones and a draw of the others.
GPR7 antag – GPR7 receptor antagonists, primary screen, cell-based, fluorescence, single concentration; AID 1861, 2009; GPR7-expressing cells, fluorescence antagonist assay; 1.1% of 290,000 active; inhibition, % at 4.4 µM; in the data active means inhibition above about 16%, passing the limit was not always enough;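 further: cells stimulated with the agonist NPW; 0% = agonist with vehicle and 100% = vehicle without agonist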
HCV NS3 hel inh – inhibitors of HCV NS3 helicase, primary screen, biochemical, Cy5 molecular beacon fluorescence; Hepatitis C virus NS3 helicase; NS3 helicase DNA unwinding; inhibition, % at 10.9 µM; 0.56% of 290,000 active; AID 1800, 2009;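 active means inhibition above the mean of all tested compounds plus 3 SD, set per campaign, cut at about 35% in these data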;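 further: 0% = DMSO wells and 100% = thioflavine S control wells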
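Material: hepatitis C virus NS3 helicase domain fragment enzyme; measured by: Cy5 fluorescence, 0 and 60 min reads; control set: DMSO and thioflavine S; incubation: 60 min unwinding reaction at 25 °C after ATP addition; read-out basis: % inhibition from 60/0 min fluorescence ratio, DMSO 0%, thioflavine S 100%; repeats: singlicate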
p-CIP stab down – p/CIP-EGFP fusion destabilizers, primary screen, fluorescence, F442A cells; Q05BA5; 16 h; decrease of EGFP signal, % at 10 µM; 0.01% of 290,000 active;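 active means EGFP signal decrease of at least 30% at 10 µM or well 3 SD below plate mean, unless failing retest; inactive means the rest, including hits failing retest or dose response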
Target sequence (Q05BA5 1-1403): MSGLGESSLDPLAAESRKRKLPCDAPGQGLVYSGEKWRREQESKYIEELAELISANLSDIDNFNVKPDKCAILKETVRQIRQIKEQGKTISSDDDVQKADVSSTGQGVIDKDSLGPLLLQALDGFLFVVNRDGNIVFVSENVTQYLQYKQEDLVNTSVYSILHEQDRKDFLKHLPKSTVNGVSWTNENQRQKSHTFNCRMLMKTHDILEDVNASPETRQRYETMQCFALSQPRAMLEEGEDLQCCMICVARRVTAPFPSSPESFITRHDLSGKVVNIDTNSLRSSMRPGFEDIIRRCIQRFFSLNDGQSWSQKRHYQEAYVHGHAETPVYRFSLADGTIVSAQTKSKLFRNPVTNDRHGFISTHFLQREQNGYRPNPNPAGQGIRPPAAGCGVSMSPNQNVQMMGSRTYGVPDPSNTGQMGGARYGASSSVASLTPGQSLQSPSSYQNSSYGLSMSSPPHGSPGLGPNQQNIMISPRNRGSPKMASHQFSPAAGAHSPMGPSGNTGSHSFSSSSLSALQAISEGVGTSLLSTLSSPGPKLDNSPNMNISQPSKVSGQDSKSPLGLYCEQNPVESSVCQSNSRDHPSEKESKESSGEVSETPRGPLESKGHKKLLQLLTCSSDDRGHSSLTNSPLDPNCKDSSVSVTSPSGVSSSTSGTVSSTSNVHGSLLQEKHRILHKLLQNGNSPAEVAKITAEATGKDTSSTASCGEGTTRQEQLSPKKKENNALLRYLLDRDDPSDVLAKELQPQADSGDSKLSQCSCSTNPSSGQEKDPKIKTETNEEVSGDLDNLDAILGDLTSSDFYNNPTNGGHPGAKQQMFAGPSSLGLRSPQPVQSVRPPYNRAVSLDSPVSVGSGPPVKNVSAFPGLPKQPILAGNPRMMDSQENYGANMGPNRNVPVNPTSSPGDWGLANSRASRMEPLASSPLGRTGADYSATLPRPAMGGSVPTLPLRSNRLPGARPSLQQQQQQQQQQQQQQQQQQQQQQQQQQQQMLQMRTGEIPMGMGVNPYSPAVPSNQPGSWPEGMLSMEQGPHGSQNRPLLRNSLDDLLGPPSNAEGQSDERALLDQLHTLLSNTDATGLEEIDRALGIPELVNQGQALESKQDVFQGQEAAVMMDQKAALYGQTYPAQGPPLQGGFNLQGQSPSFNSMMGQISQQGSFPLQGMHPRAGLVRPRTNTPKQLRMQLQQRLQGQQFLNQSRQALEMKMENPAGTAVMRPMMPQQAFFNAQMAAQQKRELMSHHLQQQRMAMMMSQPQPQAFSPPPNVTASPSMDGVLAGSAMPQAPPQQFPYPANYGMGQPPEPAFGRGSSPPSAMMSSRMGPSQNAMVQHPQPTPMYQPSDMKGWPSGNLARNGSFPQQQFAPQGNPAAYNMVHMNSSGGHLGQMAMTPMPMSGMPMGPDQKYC
DNA FID counter-1 – compounds displacing fluorescent DNA intercalator, primary screen, artefact control for HCV NS3 helicase inhibitor project, biochemical, FID fluorescence. inhibition, % at 7.9 µM. 0.17% of 290,000 active. DNA fluorescent intercalator displacement;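 further: 0% = vehicle and 100% = reference compound; higher means more ethidium bromide displaced from hairpin DNA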
core dimer inh – inhibitors of HCV core protein dimerization, primary screen, biochemical, TR-FRET, high-throughput | inhibition, % at 5 µM | AID 1899, 2009 | TR-FRET GST/Flag-core106 dimerization, 1536-well | 0.33% of 300,000 active;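 active means inhibition above the mean of all tested compounds plus 3 SD, set per screening campaign, cut at about 45% in these data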
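Assay system – GST-tagged and Flag-tagged HCV core protein residues 1-106 · Quantity – core106 proteins, GST 13.5 nM and Flag 17 nM · Benchmarks – unlabelled core106 and no-GST-core106 wells · Read-out basis – percent inhibition of core106 dimerization signal · Detection – time-resolved FRET, ex 340 nm, em 617 and 671 nm · Schedule – 4 h at 22.5 °C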
NS3 helicase cf – HCV NS3 helicase inhibitors, retest, confirmation, biochemical, Cy5 molecular beacon fluorescence, triplicate. shares compounds with HCV NS3 hel inh. NS3 helicase DNA unwinding. inhibition, % at 10.9 µM. 31% of 1,600 active;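 active means inhibition above the mean of all tested compounds plus 3 SD, cutoff set per campaign, cut at about 36% in these data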
DNA FID counter-2 – compounds displacing fluorescent DNA intercalator, artefact control for HCV NS3 helicase inhibitor project, biochemical, FID fluorescence, triplicate; shares compounds with HCV NS3 hel inh; DNA fluorescent intercalator displacement; inhibition, % at 7.9 µM; 4% of 1,600 active;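 further: 0% = vehicle and 100% = reference compound; higher means more displacement of ethidium bromide from the DNA hairpin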
FID counter DR – compounds displacing fluorescent intercalator from DNA, dose response, counter-screen for HCV NS3 helicase inhibitor project, biochemical, fluorescence; shares compounds with HCV NS3 hel inh; fluorescent intercalator displacement from DNA; IC50, µM; 120 tested, under 10 active; call rule not given here
Starred values were filed as active, the others as inactive; / = no result shown. Unless noted, no stated cut-off is given here; in the data, active means inhibition above about 37%; inactive means the rest.

SMILES	GPR7 antag	HCV NS3 hel inh	p-CIP stab down	DNA FID counter-1	core dimer inh	NS3 helicase cf	DNA FID counter-2	others
CC(=O)OCC1=C(C(=O)O)N2C(=O)C(NC(=O)CCn3nc(C(F)(F)F)c(Br)c3C3CC3)C2SC1 (configuration not stated)	0.2	26.4	0.1	-37.0	0.8	/	/
CCCCOC(=O)Cn1c(=O)n(CC(=O)OCCCC)c2ccccc21	-1.9	1.5	3.3	-31.4	5.1	/	/
O=C(O)/C(=C\c1cccc([N+](=O)[O-])c1)c1ccc(S(=O)(=O)N2CCCCC2)s1	-6.5	44.1*	-19.9	-15.7	6.8	54.0*	-13.6
O=C(c1ccc([N+](=O)[O-])cc1)N(Cc1cccs1)C1CCS(=O)(=O)C1 (configuration not stated)	5.2	-2.6	5.6	-3.0	0.0	/	/
Cc1ccc2cccc(OCC(=O)N3CC(C)CC(C)C3)c2n1 (configuration not stated)	17.2*	-19.9	6.7	-16.9	-6.4	/	/
O=C(NCc1ccco1)c1cc([N+](=O)[O-])ccc1N1CCCCC1	6.5	14.0	-12.5	1.3	-2.5	/	/
O=C(CN1CCN(c2cccc(Cl)c2)CC1)c1ccc(O)cc1O	7.4	-11.3	-5.3	-13.9	-2.1	/	/
C=CCSC1=N/C(=C\C=C\c2ccco2)C(=O)S1	6.1	41.7*	-0.5	-11.3	64.7*	50.4*	19.4	FID counter DR=>79.4
CCOC(=O)Cc1nn(Cc2nc(-c3ccc(C#N)cc3)cs2)c(=O)c2ccccc12	4.0	-4.8	-3.1	-22.1	6.4	/	/
COc1ccc(Nc2nnc(-c3ccc(C)cc3)c3ccccc23)cc1C(=O)N1CCCCC1	3.0	-7.8	-8.1	-23.5	22.5	/	/
CCc1cc(=O)oc2cc(C)c(CN3CCCC3)c(O)c12	2.9	39.3*	-5.2	-18.2	85.6*	30.0	8.0
Cc1c(C)c(C)c(C(=O)C2CCN(c3ccc([N+](=O)[O-])cn3)CC2)c(C)c1C	15.7	12.7	-1.8	-3.2	1.7	/	/
COc1ccc(N=C2NC(=O)/C(=C\c3ccco3)S2)cc1	-2.7	41.2*	-4.4	-14.6	25.0	-4.6	-5.8
O=C(CCNC(=O)c1ccccc1Cl)NCC(c1ccc(F)cc1)N1CCOCC1 (configuration not stated)	/	/	/	/	-4.0	/	/
N#CC1=C(N)Oc2ccc3ccc(O)cc3c2C1c1ccsc1 (configuration not stated)	0.8	53.3*	-7.4	-45.3	/	-11.2	-57.2
COc1ccc([N+](=O)[O-])cc1NC(=O)Cn1ccc(C(F)(F)F)n1	-6.1	-3.0	-3.0	7.0	-3.6	/	/
C/C(CC(=O)Nc1ccc(Cl)c(C(F)(F)F)c1)=N\NC(=O)c1ccccc1O	-3.0	40.6*	0.0	1.4	-4.4	3.9	13.5
O=C(O)CCNc1cc(N2CCN(C(=O)c3ccco3)CC2)c2noc3c2c1C(=O)c1ccccc1-3	-10.5	56.9*	-16.7	-13.2	-150.4	76.3*	2.5
CC(C)COc1ccc(-c2nnc(-c3ccco3)o2)cc1	1.6	16.4	-6.1	-16.3	0.6	/	/
CC1CCCN(C(=O)CCS(=O)(=O)c2ccc3c(c2)NC(=O)C(C)S3)C1 (configuration not stated)	-8.2	44.0*	-19.5	-42.1	-14.2	-15.8	-24.1
CCC1=NN2C(=N)/C(=C\c3cccn3-c3ccc(Cl)cc3)C(=O)N=C2S1	-19.4	4.1	-7.0	-2.5	42.4	/	/
N=c1c(S(=O)(=O)c2ccccc2)cc2c(=O)n3ccccc3nc2n1Cc1ccco1	-1.1	36.8*	-3.5	-4.4	87.4*	-4.1	26.3
O=C1CC(c2ccco2)CC(O)=C1C=Nc1cc(Cl)ccc1O (configuration not stated)	-18.3	42.5*	-20.7	-11.9	13.6	1.1	13.3
CC1Sc2ccc(S(=O)(=O)CCC(=O)N3CCCC3)cc2NC1=O (configuration not stated)	6.8	15.9	-10.4	-8.0	-6.6	/	/
C(=C\c1ccco1)/C1=NN(c2ccccc2)C(c2ccco2)C1 (configuration not stated)	-10.6	46.4*	-12.7	-17.0	37.2	58.1*	8.1
SMILES	GPR7 antag	HCV NS3 hel inh	p-CIP stab down	DNA FID counter-1	core dimer inh	NS3 helicase cf	DNA FID counter-2	others
N#CCCn1cc(/C=C(\C#N)c2nc3ccccc3s2)c(-c2ccc(F)cc2)n1	-0.9	1.6	2.5	2.9	8.0	/	/
Cc1ccccc1CSc1nc2ccccc2c(=O)[nH]1	-8.2	-5.9	-0.4	-4.0	2.0	/	/
O=C(NCC(=O)N1CCN(c2ccccc2)CC1)c1cccs1	4.3	4.6	8.7	-9.0	3.1	/	/
CNC(=O)c1ccc(Nc2nnc(-c3ccc(C(N)=O)cc3)c3ccccc23)cc1	-3.4	-5.8	-0.5	-31.1	5.9	/	/
Cc1c(NC(=O)COC(=O)c2ccccc2Cl)c(=O)n(-c2ccccc2)n1C	0.5	107.7*	8.0	-1.3	-0.1	-11.1	-1.1
Oc1ccc(/C=N\Nc2cc(N3CCOCC3)nc(N3CCOCC3)n2)c(O)c1	-1.0	-1.8	-1.4	-17.3	-18.9	/	/
CC(C)CSc1oc(-c2ccco2)nc1S(=O)(=O)c1ccccc1	-9.2	40.1*	-5.5	-22.9	9.4	-22.6	-27.1
CCc1ccc(N2NC(=O)/C(=C/C=C/c3ccco3)C2=O)cc1	-11.4	49.6*	-0.7	-14.7	0.2	46.1*	31.0
COC(=O)c1ccc(-n2c(C)cc(/C=N/Nc3nc(C)cc(=O)[nH]3)c2C)cc1	-7.8	37.8*	-7.3	-21.0	6.7	0.3	-26.1
CCc1cc(=O)oc2cc(C)c(CN3CCCCC3)c(O)c12	4.7	36.4*	-15.6	-19.2	16.0	-24.3	-4.6
Oc1ccc(/C=N/Nc2cc(N3CCCC3)nc(N3CCCC3)n2)cc1O	-4.2	56.2*	-19.8	-19.0	21.4	8.3	22.6
CC(C)N1C(=O)CC(Nc2ccc(N3CCOCC3)cc2)C1=O (configuration not stated)	3.8	38.8*	-14.4	-17.1	-1.1	-2.2	-4.7
CCCc1cc(=O)oc2cc(C)c(CN3CCCC3)c(O)c12	-3.7	39.9*	-10.3	-18.2	53.3*	41.5*	-22.4
